From article PMC7845017 (ACS Central Science, 2021)

Assays:
Assay in all cases: Broth microdilution MIC
A. baumannii ATCC 19606 = assay type: cell-based, Acinetobacter baumannii; details: A. baumannii ATCC 19606, Müller-Hinton medium, 16–20 h at 37 °C; at least two independent duplicates
Procedure, shortened: (§1)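 MIC reported in μg/mL. Each strain was grown in Müller-Hinton medium and incubated for 16–20 h at 37 °C. Every strain was tested in at least two independent duplicates.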

E. coli W3110 = assay type: cell-based, Escherichia coli; details: E. coli W3110, Müller-Hinton medium, 16–20 h at 37 °C; at least two independent duplicates
Procedure, shortened: as §1

K. pneumoniae NCTC418 = assay type: cell-based, Klebsiella pneumoniae; details: K. pneumoniae NCTC418, Müller-Hinton medium, 16–20 h at 37 °C; at least two independent duplicates
Procedure, shortened: as §1

P. aeruginosa PAO1 = assay type: cell-based, Pseudomonas aeruginosa; details: P. aeruginosa PAO1, Müller-Hinton medium, 16–20 h at 37 °C; at least two independent duplicates
Procedure, shortened: as §1

| A.baumannii MIC (A. baumannii ATCC 19606) [µg/mL] | E. coli MIC (E. coli W3110) [µg/mL] | K. pneumoniae MIC (K. pneumoniae NCTC418) [µg/mL] | P. aeruginosa MIC (P. aeruginosa PAO1) [µg/mL] | Substance |
| --- | --- | --- | --- | --- |
| 8 | 16 | 16 | >64 | ILPWKWPWWPWRR [sr-Indo] |
| >64 | 32 | >64 | >64 | KYKKALKKLAKLL [sr-SB1] |
| >64 | 16 | >64 | >64 | KYKKALKKLAKLL [sr^1/3-SB1] |
| >64 | 16 | >64 | >64 | KYKKALKKLAKLL [sr^3/1-SB1] |

More lines, now with the values behind:

| Substance | A.baumannii MIC (A. baumannii ATCC 19606) [µg/mL] | E. coli MIC (E. coli W3110) [µg/mL] | K. pneumoniae MIC (K. pneumoniae NCTC418) [µg/mL] | P. aeruginosa MIC (P. aeruginosa PAO1) [µg/mL] |
| --- | --- | --- | --- | --- |
| KYKKALKKLAKLL [rac-SB1] | 2 | 1 | 16 | 2 |
| VQWRAIRVRVIR [sr-DJK5] | >64 | 16 | >64 | >64 |
| polymyxin B [PMB, reference compound] | 0.25 | 0.25 | 0.25 | 0.25 |
